Experimental findings from ChEMBL document CHEMBL4834396, “Molecular Recognition and Imaging of Human Telomeric G-Quadruplex DNA in Live Cells: A Systematic Advancement of Thiazole Orange Scaffold To Enhance Binding Specificity and Inhibition of Gene Expression” (J Med Chem, 2021) are described below.

SMILES strings stand for the structures. The source made the active and inactive calls. The rule behind the calls is not given here.

One assay concerns DNA. The experiment in a line: Binding affinity to ds26 DNA (unknown origin) assessed as equilibrium binding constant at 5 uM at 25 degreeC by […]. It is filed as nucleic-acid assay. The method, boiled down:
(§1)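 Fluorescence titration: ligand 5 μM in 10 mM Tris-HCl pH 7.4 with 60 mM KCl, nucleic acid added until saturation, 25 °C. Keq from nonlinear fit of F/F0 to an independent-site model.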

Assay [1] concerns Quadruplex DNA. The experiment in a line: Binding affinity to c-myc promoter G-quadruplex DNA Pu22 (unknown origin) assessed as equilibrium binding constant at 5 uM at 25 degreeC by […]. It is filed as nucleic-acid assay. The procedure, abridged: as §1
The test system of assay [2] is Quadruplex DNA. The experiment in a line: Binding affinity to telomeric Htg24 G-quadruplex DNA (unknown origin) assessed as emission wavelength at 480 to 483 nm at pH 7.4 by spectrophotometric method. It is filed as nucleic-acid assay.
The subject of another assay is i-motif DNA. The assay is described as follows: Binding affinity to promoter i-motif DNA (unknown origin) assessed as fluorescence signal at 5 uM under pH condition 7.4 by fluorescence method. It is filed as nucleic-acid assay. The procedure, abridged:
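Ligand 5 μM with each nucleic acid at 15 μM in 10 mM Tris-HCl pH 7.4, 60 mM KCl; emission enhancement expressed as F/F0 against ligand without DNA.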

Assay [3] deals with Quadruplex DNA. The assay is described as follows: Binding affinity to telomeric Htg24 G-quadruplex DNA (unknown origin) assessed as decrease in peak intensity at guanine base G15 at 5 uM under pH condition 7.4 by spectrophotometric titration analysis. It is filed as nucleic-acid assay.
Assay [4] relates to Quadruplex DNA. The experiment in a line: Binding affinity to G4 quadruplex DNA in human HeLa cells assessed as BG4 foci formation at 10 to 20 uM. It is filed as cell-based. The following applies: dose 10-20 µM.
Another assay relates to HeLa. The assay is described as follows: Induction of cellular senescence in human HeLa cells assessed as positive SA-beta-Gal cells at 0.5 to 4 uM incubated for 18 days by inverted fluorescence microscopic analysis. It is filed as functional, cell-based. The following applies: dose 0.5-4 µM, time 18.0 day. The procedure, abridged:
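HeLa cells were exposed to compound for 18 days, with drug-containing medium replaced every three days. Cells were then fixed 15 min at room temperature and stained for β-galactosidase at 37 °C overnight. Stained cells were examined under an inverted microscope.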

Assay [5] deals with Quadruplex DNA. The assay is described as follows: Binding affinity to G4 quadruplex DNA in human U87 cells assessed as increase in BG4-induced fluorescence signal at 5 uM incubated for 30 mins by immunofluorescence based confocal microscopic analysis. It is filed as cell-based. The method, boiled down:
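U87 cells fixed in 4% paraformaldehyde for 15 min, permeabilized with 0.1% Triton X-100 at 37 °C for 30 min, blocked with 5% goat serum for 3 h. BG4 antibody 3 h at 37 °C, then DyLight 405 anti-mouse IgG 3 h at 37 °C, then ligand 5 μM for 30 min. Confocal imaging for co-localization.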

Assay [6] has as its system Quadruplex DNA. The assay is described as follows: Binding affinity to G4 quadruplex DNA in human U87 cells assessed as decrease in fluorescence intensity at 5 uM in presence of 5 to 20 uM BRACO19 by DAPI staining based confocal laser microscopic analysis. It is filed as cell-based. The method, boiled down:
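Live U87 cells stained with ligand (5 μM) plus DAPI, with BRACO19 added at 0, 5, 10, 15 or 20 μM. Confocal imaging with excitation at 488 or 571 nm for the ligand and 402 nm for DAPI; nuclear spot fluorescence intensity scored.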

The test system of another assay is PC-3. The assay is described as follows: Antiproliferative activity against human PC-3 cells assessed as reduction in cell viability […] by MTT assay. It is filed as functional, cell-based.
Another assay relates to HepG2. The experiment in a line: Antiproliferative activity against human HepG2 cells assessed as reduction in cell viability […] by MTT assay. It is filed as functional, cell-based.
For the next assay, the system named is U-87 MG. The assay is described as follows: Antiproliferative activity against human U87 cells assessed as reduction in cell viability […] by MTT assay. It is filed as functional, cell-based, U-87MG ATCC. Background: Tetrazolium assays rely on reduction of a dye to a coloured formazan, in cell work by metabolically active cells.
Another assay relates to 16HBE14o-. The assay is described as follows: Cytotoxicity against human 16HBE14o- cells assessed as cell viability incubated for 48 hrs by MTT assay. It is filed as cell-based. The following applies: 36 h, in the assay text read “36 hrs” for “48 hrs”. The method, boiled down: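 Cells were plated and grown 48 h at 37 °C, 5% CO2, in DMEM with 10% FBS. They were then given graded ligand concentrations for 36 h and treated with MTT (5 mg/ml) for 4 h in the dark. Formazan was dissolved in DMSO and absorbance read at 577 nm. IC50 was taken from a sigmoidal dose–response fit; three independent experiments.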

For assay [7], the system named is Quadruplex DNA [UNDEFINED MUTATION]. The assay is described as follows: Effect on confirmation of telomeric Htg24 G-quadruplex DNA T19G mutant (unknown origin) assessed as hybrid topology at 5 uM at pH 7.4 by circular dichroism analysis. It is filed as nucleic-acid assay. The note with it: Homo sapiens. The procedure, abridged: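 CD spectra recorded on G4-DNA and ligand, each at 5 μM, in 10 mM Tris-HCl, pH 7.4, with 60 mM KCl. Scan range 220–340 nm in a 1 mm quartz cuvette, 1 nm bandwidth and step, 0.5 s/point. Each spectrum is the average of three scans.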

Assay [8] shares this test system. The assay is described as follows: Binding affinity to telomeric Htg24 G-quadruplex DNA G3C mutant (unknown origin) assessed as negative fluorescence signal at 5 uM under pH condition 7.4 by fluorescence titration analysis. The note with it: Homo sapiens. It is filed as nucleic-acid assay. The method, boiled down: (§2)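 Ligand held at 5 μM and mixed with each Htg24 point mutant in Tris-HCl buffer containing 60 mM KCl, pH 7.4. Fluorescence was read, and the signal change was computed as (F mutant − F wild type)/F wild type.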

Assay [9] has the same test system. The experiment in a line: Binding affinity to telomeric Htg24 G-quadruplex DNA G3T mutant (unknown origin) assessed as negative fluorescence signal at 5 uM under pH condition 7.4 by fluorescence titration analysis. It is filed as nucleic-acid assay. The note with it: Homo sapiens. The method, boiled down:
as §2

The test system is the same in assay [10]. The assay is described as follows: Binding affinity to telomeric Htg24 G-quadruplex DNA G5C mutant (unknown origin) assessed as negative fluorescence signal at 5 uM under pH condition 7.4 by fluorescence titration analysis. It is filed as nucleic-acid assay. The note with it: Homo sapiens. The method, boiled down: as §2
The test system is the same in assay [11]. The assay is described as follows: Binding affinity to telomeric Htg24 G-quadruplex DNA T6G mutant (unknown origin) assessed as negative fluorescence signal at 5 uM under pH condition 7.4 by fluorescence titration analysis. It is filed as nucleic-acid assay. The following applies: Homo sapiens. The procedure, abridged:
as §2

The test system is the same in assay [12]. The assay is described as follows: Binding affinity to telomeric Htg24 G-quadruplex DNA G16A mutant (unknown origin) assessed as negative fluorescence signal at 5 uM under pH condition 7.4 by fluorescence titration analysis. It is filed as nucleic-acid assay. The note with it: Homo sapiens. The method, boiled down: (§3)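 Ligand 5 μM mixed with wild-type or point-mutant Htg24 in Tris-HCl buffer with 60 mM KCl; signal change calculated as (F mutant − F wild type)/F wild type.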

The test system is the same in assay [13]. The experiment in a line: Binding affinity to telomeric Htg24 G-quadruplex DNA G16C mutant (unknown origin) assessed as negative fluorescence signal at 5 uM under pH condition 7.4 by fluorescence titration analysis. It is filed as nucleic-acid assay. The following applies: Homo sapiens. The procedure, abridged: as §3
Assay [14] shares this test system. The assay is described as follows: Binding affinity to telomeric Htg24 G-quadruplex DNA G16T mutant (unknown origin) assessed as negative fluorescence signal at 5 uM under pH condition 7.4 by fluorescence titration analysis. It is filed as nucleic-acid assay. The note with it: Homo sapiens. The method, boiled down:
as §3

For assay [15] the test system is unchanged. The assay is described as follows: Binding affinity to telomeric Htg24 G-quadruplex DNA G22T mutant (unknown origin) assessed as negative fluorescence signal at 5 uM under pH condition 7.4 by fluorescence titration analysis. It is filed as nucleic-acid assay. The following applies: Homo sapiens. The method, boiled down:
as §2

For assay [16] the test system is unchanged. The experiment in a line: Binding affinity to telomeric Htg24 G-quadruplex DNA G23A mutant (unknown origin) assessed as fluorescence signal at 5 uM under pH condition 7.4 by fluorescence titration analysis. It is filed as nucleic-acid assay. The note with it: Homo sapiens. The procedure, abridged:
as §2

The test system is the same in assay [17]. The assay is described as follows: Binding affinity to telomeric Htg24 G-quadruplex DNA G11A mutant (unknown origin) assessed as fluorescence signal at 5 uM under pH condition 7.4 by fluorescence titration analysis. It is filed as nucleic-acid assay. The note with it: Homo sapiens.

The term IC50 denotes the concentration that gives 50% inhibition.

`CN(C)c1ccc(/C=C/c2cc(/C=C3\Sc4ccccc4N3CCCN3CCOCC3)c3ccccc3[n+]2C)cc1.[I-]`: the Kb in the assay with DNA was determined as 367000 M⁻¹; in the assay on Quadruplex DNA [1], 309000 M⁻¹. The Activity in the assay with Quadruplex DNA [2] worked out at 642 nm. Besides, in the assay with i-motif DNA, the fold change (FC) came out at 1. For the same compound, the result (in the assay on Quadruplex DNA [3]; in the assay on Quadruplex DNA [4]; with HeLa; in the assay with Quadruplex DNA [5]; in the assay on Quadruplex DNA [6]; in assay [7]) was Active. Further, the result in assay [8], in [9], in assay [10], in assay [11], in assay [12] and in assay [13] was Active. Also, the outcome in assay [14] and in [15] was Active. The IC50 in the assay on PC-3 amounted to 12.8 µM; in the assay on HepG2 it was 12.8 µM; with U-87 MG it was 15.2 µM; in the assay on 16HBE14o- it was 52.3 µM. Besides, the outcome in assay [16] and in [17] was inactive.
